One series deals with P. falciparum (D6). Put plainly: in vitro antimalarial activity, plasmodial LDH. Format: cell-based, Plasmodium falciparum. Particulars: Plasmodium falciparum, D6, 72 h, read-out: P. falciparum (D6) IC50.
For series [1], the system named is SK-MEL, KB, BT-549, SK-OV-3, VERO and LLC-PK1 cells. Put plainly: cytotoxicity, neutral red uptake assay. Format: cell-based, mammalian. The conditions noted are these: highest test concentration 4760 ng/mL. The method, boiled down: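 Cells seeded at 25 000/well and allowed 24 h to reach confluence. Test compound was then added and incubated 48 h. Viable cells were counted by a modified neutral red uptake method. The panel was four human cancer lines and two noncancerous mammalian kidney lines. Doxorubicin served as positive control and DMSO as negative control.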

In the next series the test system is MRSA (ATCC33591). Nature of the series: in vitro antibacterial activity. Format: cell-based, methicillin-resistant Staphylococcus aureus. The conditions noted are these: Staphylococcus aureus, ATCC33591|MRSA, read-out: MIC, MRSA. The method, boiled down: (§1)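 Test compound serially diluted in 20% DMSO/saline and plated in duplicate, up to 20 μg/mL. Inoculum in cation-adjusted Mueller–Hinton broth, pH 7.3, set by OD630 to 5 × 10^5 CFU/mL. Incubated 16–20 h at 35 °C; 530 nm read before and after. IC50 is 50% growth inhibition; MIC is no detectable growth. MBC from clear wells subcultured on agar. Ciprofloxacin control.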

The test system of another series is A. fumigatus ATCC 90906. Nature of the series: in vitro antifungal activity. Format: cell-based, Aspergillus fumigatus. The conditions noted are these: Aspergillus fumigatus; for IC50: ATCC90906, read-out: A. fumigatus IC50; for MFC: ATCC90906, read-out: A. fumigatus MFC; for MIC: ATCC90906, read-out: A. fumigatus MIC. The method, boiled down:
(§2)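 Modified NCCLS broth method in Sabouraud dextrose. Inoculum set by OD630 to 1.5 × 10^3 CFU/mL. Test compound serially diluted in 20% DMSO/saline, duplicate wells, up to 20 μg/mL. Incubated 70–74 h at 35 °C; 530 nm read before and after. IC50 is 50% growth inhibition; MIC is no detectable growth. MFC from clear wells subcultured on agar. Amphotericin B control.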

The next series relates to P. falciparum (W2). Nature of the series: in vitro antimalarial activity, plasmodial LDH. The conditions noted are these: Plasmodium falciparum, W2, 72 h, read-out: P. falciparum (W2) IC50, CQ-resistant W2 strain, 72 h. Format: cell-based, Plasmodium falciparum. The method, boiled down: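 P. falciparum-infected erythrocytes (2% parasitemia, 2% hematocrit) in RPMI 1640 with 10% human serum and 60 μg/mL amikacin. Exposed to test compound dilutions for 72 h at 37 °C under 90% N2/5% O2/5% CO2. LDH measured with Malstat reagent (30 min, room temperature), then NBT/PES for 1 h in the dark, stopped with 5% acetic acid, read at 650 nm. IC50 from dose-response curves.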

The subject of a further series is C. albicans ATCC90028. Put plainly: in vitro antifungal activity. Format: cell-based, Candida albicans. The conditions noted are these: Candida albicans; for IC50: ATCC90028, read-out: C. albicans IC50; for MFC: ATCC90028, read-out: C. albicans MFC; for MIC: ATCC90028, read-out: C. albicans MIC. The method, boiled down: as §2
The subject of series [2] is M. intracellulare (ATCC23068). Put plainly: in vitro antibacterial activity, modified alamarBlue procedure. Format: cell-based, Mycobacterium intracellulare. Particulars: Mycobacterium intracellulare; for IC50: ATCC23068, read-out: IC50 (concentration that affords 50% growth inhibition), M. intracellulare; for MBC: ATCC23068, read-out: MBC (minimum bactericidal concentration), M. intracellulare; for MIC: ATCC23068, read-out: MIC, M. intracellulare. The method, boiled down:
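Modified alamarBlue microplate method. Test compound serially diluted in 20% DMSO/saline, duplicate wells, up to 20 μg/mL. Inoculum 2.0 × 10^6 CFU/mL in Middlebrook 7H9 with OADC, pH 7.3, containing 5% alamarBlue. Incubated 70–74 h at 37 °C, 10% CO2; fluorescence 544ex/590em read before and after. MIC: no blue-to-pink change. MBC by subculturing blue wells on agar. Ciprofloxacin control.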

For series [3], the system named is L. donovani promastigotes. Put plainly: in vitro antileishmanial activity, alamarBlue assay. The conditions noted are these: Leishmania donovani, 48 h; for IC50: read-out: L. donovani IC50, promastigotes, 48 h; for IC90: read-out: L. donovani IC90, promastigotes, 48 h. Format: cell-based, Leishmania donovani. In general terms: Alamar Blue is a resazurin reagent that responds to reducing activity.

The next series relates to SA (ATCC29213). Put plainly: in vitro antibacterial activity. Format: cell-based. The conditions noted are these: Staphylococcus aureus; for IC50: ATCC29213, read-out: IC50 (concentration that affords 50% growth inhibition), SA; for MBC: ATCC29213, read-out: MBC (minimum bactericidal concentration), SA; for MIC: ATCC29213, read-out: MIC, SA. The method, boiled down:
as §1

Another series deals with C. neoformans ATCC90113. Put plainly: in vitro antifungal activity. The conditions noted are these: Cryptococcus neoformans; for IC50: ATCC90113, read-out: C. neoformans IC50; for MFC: ATCC90113, read-out: C. neoformans MFC; for MIC: ATCC90113, read-out: C. neoformans MIC. Format: cell-based, Cryptococcus neoformans. The method, boiled down: as §2

Values after ≈ are worked out from the molar mass of the structure shown.

A word on the MIC: it is the smallest concentration in the dilution series that meets the test's criterion for growth inhibition. One may read the MFC as the lowest tested concentration that kills the fungus rather than only halting it. For orientation: IC90 means the concentration needed for an effect of 90%. For the molecule `CCCCCCCOc1c(OC)cc(NC(C)CCCNC(=O)C(N)CCSC)c2nc(C(C)(C)C)ccc12` (stereo not drawn) [compound 116, 2-Amino-N-(4-(2-tert-butyl-5-(heptyloxy)-6-methoxyquinolin-8-ylamino)pentyl)-4-(methylthio)butanamide], the IC50 is 4.76 µg/mL (≈ 8.49 µM) in the series on P. falciparum (D6); more than 20 µg/mL with A. fumigatus ATCC 90906; 3.2 µg/mL (≈ 5.71 µM) in the series on P. falciparum (W2); more than 20 µg/mL in the series with C. albicans ATCC90028; more than 20 µg/mL in [2]; 4.1 µg/mL (≈ 7.31 µM) in [3]. Also, the IC50 is 4.07 µg/mL (≈ 7.26 µM) in the series on SA (ATCC29213) and 1.29 µg/mL (≈ 2.3 µM) in the series with C. neoformans ATCC90113. The “cytotoxicity CTX” value in [1] was “NC (NC, not cytotoxic up to 4760 ng/mL (4.76 μg/mL))”. Further, the MIC in the series with MRSA (ATCC33591) is 5 µg/mL (≈ 8.92 µM); in the series with A. fumigatus ATCC 90906, more than 20 µg/mL; with C. albicans ATCC90028 it was more than 20 µg/mL; in series [2], more than 20 µg/mL; in the series with SA (ATCC29213), 10 µg/mL (≈ 17.8 µM); in the series with C. neoformans ATCC90113 it was 10 µg/mL (≈ 17.8 µM). Moreover, the MFC is more than 20 µg/mL with A. fumigatus ATCC 90906, more than 20 µg/mL in the series with C. albicans ATCC90028 and 10 µg/mL (≈ 17.8 µM) with C. neoformans ATCC90113. Also, the MBC in series [2] was more than 20 µg/mL; in the series with SA (ATCC29213), 10 µg/mL (≈ 17.8 µM). Moreover, the IC90 in series [3] amounted to 12 µg/mL (≈ 21.4 µM).
Consider `CCCCCCCCOc1c(OC)cc(NC(C)CCCNC(=O)C(N)C(C)CC)c2nc(C(C)(C)C)ccc12` (stereo not drawn) [compound 119, 2-Amino-N-(4-(2-tert-butyl-6-methoxy-5-(octyloxy)quinolin-8-ylamino)pentyl)-3-methylpentanamide], for which the IC50 with P. falciparum (D6) was more than 4.76 µg/mL; in the series with A. fumigatus ATCC 90906 it was more than 20 µg/mL; with P. falciparum (W2), more than 4.76 µg/mL; in the series on C. albicans ATCC90028 it was more than 20 µg/mL; in [2], more than 20 µg/mL; in [3], 6.04 µg/mL (≈ 10.8 µM). Further, the results for the IC50 with SA (ATCC29213) and in the series on C. neoformans ATCC90113 were 5.03 µg/mL (≈ 9.03 µM) and 2.87 µg/mL (≈ 5.15 µM), respectively. In addition, the “cytotoxicity CTX” value in [1] is listed as “NC (NC, not cytotoxic up to 4760 ng/mL (4.76 μg/mL))”. The MIC is more than 20 µg/mL with MRSA (ATCC33591); more than 20 µg/mL in the series on A. fumigatus ATCC 90906; more than 20 µg/mL in the series with C. albicans ATCC90028; more than 20 µg/mL in series [2]; more than 20 µg/mL in the series on SA (ATCC29213); 10 µg/mL (≈ 18 µM) in the series with C. neoformans ATCC90113. Moreover, the MFC was more than 20 µg/mL in the series with A. fumigatus ATCC 90906, more than 20 µg/mL in the series on C. albicans ATCC90028 and 10 µg/mL (≈ 18 µM) in the series with C. neoformans ATCC90113. For the same molecule, the MBC (in [2]; in the series on SA (ATCC29213)) was more than 20 µg/mL each time. Also, the IC90 in series [3] was found to be 26.9 µg/mL (≈ 48.4 µM).
Regarding `CCCCCCCCOc1c(OC)cc(NC(C)CCCNC(=O)C(N)CCSC)c2nc(C(C)(C)C)ccc12` (stereo not drawn) [compound 120, 2-Amino-N-(4-(2-tert-butyl-6-methoxy-5-(octyloxy)quinolin-8-ylamino)pentyl)-4-(methylthio)butanamide], the IC50 in the series on P. falciparum (D6) was 0.16 µg/mL (≈ 0.278 µM); in the series on A. fumigatus ATCC 90906, more than 20 µg/mL; in the series on P. falciparum (W2) it was 0.15 µg/mL (≈ 0.261 µM); in the series with C. albicans ATCC90028, more than 20 µg/mL; in [2], 20 µg/mL (≈ 34.8 µM); in [3] it was 6.99 µg/mL (≈ 12.2 µM). In addition, the IC50 was 11.7 µg/mL (≈ 20.3 µM) in the series with SA (ATCC29213) and 2.74 µg/mL (≈ 4.77 µM) in the series with C. neoformans ATCC90113. Besides, the “cytotoxicity CTX” value in series [1] is listed as “NC (NC, not cytotoxic up to 4760 ng/mL (4.76 μg/mL))”. Further, the MIC was 20 µg/mL (≈ 34.8 µM) with MRSA (ATCC33591); more than 20 µg/mL in the series on A. fumigatus ATCC 90906; more than 20 µg/mL with C. albicans ATCC90028; more than 20 µg/mL in series [2]; 20 µg/mL (≈ 34.8 µM) in the series with SA (ATCC29213); 5 µg/mL (≈ 8.7 µM) in the series with C. neoformans ATCC90113. For the same molecule, the MFC with A. fumigatus ATCC 90906 is more than 20 µg/mL; with C. albicans ATCC90028 it was more than 20 µg/mL; in the series on C. neoformans ATCC90113, 5 µg/mL (≈ 8.7 µM). In addition, the MBC (in series [2]; with SA (ATCC29213)) was more than 20 µg/mL in each case. In addition, the IC90 in series [3] is 26.4 µg/mL (≈ 46 µM).

(Values after PMC6045484 (ACS Omega, 2018).)
